We go through 48 molecules from PubChem BioAssay AID871 (The Scripps Research Institute Molecular Screening Center, 2007).

Among all 190,000 compounds or so, about 1,800 (0.95%) were called active. For the sample, actives were picked, then their nearest neighbours and some compounds at random. Values without a mark were called inactive.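 How the source made its calls: active means activation above the screen-wide mean of compound activation plus 3 SD (cut at about 130% in these data); inactive means the rest.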

The assay in a line: IL-6 driven STAT3 reporter potentiators, primary screen, U3A cells, luciferase, luminescence, MLSCN library (AID 871).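 Further: 0% = background luminescence of wells with medium and substrate only.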 To be noted: IL-6 STAT3-luciferase reporter, at 5.6 µM, stronger effect = higher value, 100% = signal with IL-6 EC80 alone. The method, boiled down: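 Test system: human U3A cells carrying STAT3-luciferase construct; control set: IL-6-only wells as 100% reference; timing: compound pre-incubation 1 h before IL-6, then 6 h stimulation at 37 °C; also added: IL-6 stimulus at 33 ng/mL final; evaluation: % activation versus median of IL-6-stimulated wells; detection: reporter luminescence signal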
In general terms: Reporter assays use an easily measured gene product as a stand-in for the process of interest.
As for `CCn1c(SCC(=O)Nc2ccc(S(=O)(=O)Nc3onc(C)c3C)cc2)nnc1-c1ccccc1`, the activation (% of control) is 98.7%.

For the molecule `COc1ccccc1-c1nnc(SCC(=O)Nc2cc(C)on2)o1`, the activation (% of control) was 91%.

Take `CCOC(=O)c1[nH]c2ccc(OC)cc2c1NC(=O)CCN1CCN(Cc2ccccc2)CC1`: the activation (% of control) is 104%.

In the case of `Cc1ccc(C2C(C#N)C(C#N)N3CCCN23)cc1` (stereo not drawn), the activation (% of control) is 141% (active).

`Cc1ccnc(NS(=O)(=O)c2ccc(NC(=O)c3ccc(S(=O)(=O)N4CCOCC4)cc3)cc2)n1`: the activation (% of control) is 100%.

`CC1=NNC(=O)C1CCC(=O)N/N=C\c1ccc(Cl)c(Cl)c1` (stereo not drawn): the activation (% of control) was 108%.

For `CC(=O)Nc1ccc(Nc2c3ccccc3nc3ccccc23)cc1`, the activation (% of control) was 218% (active).

Consider `Cc1nc(NC(=O)CN(C)S(=O)(=O)c2ccc(Cl)cc2)sc1C`, for which the activation (% of control) was 106%.

Turning to `O=C(/C=C/c1ccc(F)cc1)NCCNC(=O)/C=C/c1ccc(F)cc1`, the activation (% of control) is 95%.

On to `CN(NC(=O)c1ccccc1F)c1nc(C(F)(F)F)nc2ccccc12`, for which the activation (% of control) was 115%.

With `O=C(C1=C(O)C(=O)N(Cc2ccccc2)C1c1ccco1)c1ccco1` (stereo not drawn), the activation (% of control) was 101%.

In the case of `COC(=O)c1ccc(NC(=S)NN2CCOCC2)cc1`, the activation (% of control) is 109%.

As to `Fc1ccc2nc(Nc3nc4c(s3)CCCC4)sc2c1`, the activation (% of control) is 147% (active).

`O=C(Nc1ccc2cn[nH]c2c1)c1ccc(S(=O)(=O)N2CCOCC2)cc1`: the activation (% of control) is 135% (active).

Take `CC(=O)Nc1ccc(NC(=O)COc2ncnc3ccccc23)cc1`: the activation (% of control) is 95.9%.

As to `C#CCSc1nnc(-c2sc3ccccc3c2Cl)o1`, the activation (% of control) was 125%.

Turning to `CCc1ccccc1NC(=O)CN(C)C(=O)COc1ccc(C)nc1[N+](=O)[O-]`, the activation (% of control) was 104%.

Regarding `O=C(CN1CCN(c2ccc(Cl)cc2)CC1)NCc1cccs1`, the activation (% of control) was 99%.

Regarding `CCCCCCC(=O)Nc1nc(C)c(-c2csc(Nc3cccc(OC)c3)n2)s1`, the activation (% of control) was 99.6%.

Turning to `C/C(=N\NC(=O)CSc1nc2ccccc2c(=O)n1-c1ccccc1C)c1cccs1`, the activation (% of control) is 105%.

With `C=Cn1c(C(=O)O)ccc1-c1ccc(OC)cc1`, the activation (% of control) was 103%.

Take `Cc1csc(CN(C)C(=O)CC2C(=O)NCCN2CC(C)(C)C)n1` (stereo not drawn): the activation (% of control) is 96.6%.

In the case of `Cn1c(=O)c2cc(S(=O)(=O)NCCC(=O)Nc3ccc(F)cc3F)ccc2n(C)c1=O`, the activation (% of control) was 109%.

In the case of `Cc1ccc(C(=O)Nc2cccc3ncccc23)cc1[N+](=O)[O-]`, the activation (% of control) was 94.5%.

As to `Cc1ccc(NC(=O)c2cc(-c3ccc(C)o3)nc3ccccc23)nc1`, the activation (% of control) is 104%.

As to `CCOC(=O)C1C(c2ccc(Cl)cc2)NC(=S)NC1(O)C(F)(F)F` (stereo not drawn), the activation (% of control) was 98.2%.

In the case of `CCSc1nnc(-c2cc3c(s2)-c2ccccc2CC3)o1`, the activation (% of control) is 173% (active).

With `Cc1ccnc(NC(=O)Cn2ccc([N+](=O)[O-])n2)c1`, the activation (% of control) was 96.1%.

Turning to `C/C(=N\NC(=O)CNc1cccc2ccccc12)c1ccc(Br)s1`, the activation (% of control) was 137% (active).

On to `C=CCOc1ccc(/C=N/NC(=O)C(C)Sc2ccccn2)cc1OCC` (stereo not drawn), for which the activation (% of control) was 106%.

As for `COc1ccc(C)cc1NC(=O)c1ccc(-c2ccc(C(C)=O)cc2)o1`, the activation (% of control) is 78.6%.

`COCCCNC(=O)C1CCC(CNS(=O)(=O)c2ccc(OC)cc2)CC1` (stereo not drawn): the activation (% of control) is 99.2%.

Regarding `CCCCn1c(=O)c(C(C)=O)c(O)c2ccccc21`, the activation (% of control) is 106%.

In the case of `CN1C(=O)/C(=C\c2cc(Br)cs2)c2ccccc21`, the activation (% of control) was 178% (active).

Turning to `Cc1ccccc1OCCOc1ccc([N+](=O)[O-])cc1/C=N/n1cnnc1`, the activation (% of control) was 111%.

`CCCS(=O)(=O)Nc1c(C(=O)O)[nH]c2ccccc12`: the activation (% of control) was 184% (active).

On to `COc1cc2c(cc1OC)CN(C(=O)c1cc(=O)c3ccccc3o1)CC2`, for which the activation (% of control) is 92.7%.

Turning to `COc1cccc(-n2c(=S)[nH]c3c(oc4ccccc43)c2=O)c1`, the activation (% of control) is 136% (active).

With `Oc1cccc2ccc(/C=C/c3ccc(Br)s3)nc12`, the activation (% of control) was 146% (active).

As to `CCN=c1sc(C(=O)Nc2ccccc2)c(C)n1CC`, the activation (% of control) is 84.4%.

As for `Cc1nc2ccccc2cc1O`, the activation (% of control) is 163% (active).

With `COC(=O)CC(=O)N1CCN(c2ccc(Cl)c(Cl)c2)CC1`, the activation (% of control) is 87.7%.

For `c1ccc(-c2cn3cccnc3n2)cc1`, the activation (% of control) is 91.9%.

With `CCCS(=O)(=O)N1CCC(CCOc2ccccc2)(C(=O)OCC)CC1`, the activation (% of control) was 95.8%.

On to `O=C(COC(=O)c1ccccc1)Nc1cccc(S(=O)(=O)N2CCOCC2)c1`, for which the activation (% of control) was 101%.

As to `CCOC(=O)c1c(/N=C/c2cc(C)ccc2O)sc2c1CCC2`, the activation (% of control) is 99.7%.

Turning to `COc1ccccc1N1CCN(C(=O)c2cc(-c3ccc(Cl)c(Cl)c3)on2)CC1`, the activation (% of control) is 91.7%.

For `CCOP(=O)(OCC)C(Nc1cccc(C)c1)c1ccc(F)cc1` (stereo not drawn), the activation (% of control) was 95.7%.
